According to ChEMBL document CHEMBL5154731, “Synthetic methodology-enabled discovery of a tunable indole template for COX-1 inhibition and anti-cancer activity” (Bioorg Med Chem, 2022):
pIC50: −log10 of the molar value. Activity calls are given as the source filed them. The rule behind the calls is not given here.

What was measured:
[1] = tested on: Vero; assay: Cytotoxicity against African green monkey Vero cells assessed as reduction in cell viability at 2.5 to 500 uM measured after 72 hrs by MTS assay; assay type: toxicity, cell-based; conditions: chlorocebus sabaeus, dose 2.5-500 µM
Summary of the method: (§1)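 Cells seeded at 2000 to 4500/well on day 1. Next day, treated 72 h with drug at 2.5 to 500 μM from a 1% DMSO solution in medium (DMSO control), each in triplicate. All with 10% FBS. MTS reagent added for 2.5–3 h at 37 °C, absorbance at 490 nm; eight points averaged per concentration.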

[2] = biological target: T1, Prostaglandin G/H synthase 1 (Ovis aries) (UniProt P05979); assay: Inhibition of full-length ovine COX-1 at 5 uM using arachidonic acid as substrate preincubated for 5 mins followed by substrate addition and measured after 2 mins by colorimetry relative to control; conditions: time 7.0 min
T1 sequence (whole entry): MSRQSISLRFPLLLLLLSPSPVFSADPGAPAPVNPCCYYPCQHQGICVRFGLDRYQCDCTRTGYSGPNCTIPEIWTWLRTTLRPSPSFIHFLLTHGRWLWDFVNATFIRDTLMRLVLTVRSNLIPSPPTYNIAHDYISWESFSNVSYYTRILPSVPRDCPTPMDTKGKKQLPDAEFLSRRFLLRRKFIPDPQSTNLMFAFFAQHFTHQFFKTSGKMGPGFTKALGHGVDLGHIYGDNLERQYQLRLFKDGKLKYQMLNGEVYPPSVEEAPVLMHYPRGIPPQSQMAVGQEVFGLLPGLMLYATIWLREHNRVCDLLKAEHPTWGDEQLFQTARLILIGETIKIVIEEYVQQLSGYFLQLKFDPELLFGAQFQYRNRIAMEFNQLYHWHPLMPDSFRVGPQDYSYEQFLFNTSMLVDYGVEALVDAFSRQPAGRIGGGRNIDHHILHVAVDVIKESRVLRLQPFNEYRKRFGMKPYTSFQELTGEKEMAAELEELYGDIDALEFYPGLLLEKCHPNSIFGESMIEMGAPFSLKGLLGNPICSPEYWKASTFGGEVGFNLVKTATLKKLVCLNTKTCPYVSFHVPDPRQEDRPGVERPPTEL

[3] = biological target: T1, Prostaglandin G/H synthase 1 (Ovis aries); assay: Inhibition of full-length ovine COX-1 at 50 uM using arachidonic acid as substrate preincubated for 5 mins followed by substrate addition and measured after 2 mins by colorimetry relative to control; conditions: time 7.0 min
[4] = biological target: T2, Prostaglandin G/H synthase 1 (Ovis aries, UniProt P05979); assay: Inhibition of full-length ovine COX-1 using arachidonic acid as substrate preincubated for 5 mins followed by substrate addition and measured after 2 mins by colorimetry
T2 sequence (P05979 whole entry): T1 sequence (whole entry)

[5] = tested on: MDA-MB-231; assay: Cytotoxicity against human MDA-MB-231 cells assessed as reduction in cell viability measured after 72 hrs by MTS assay; assay type: functional, cell-based; conditions: MDA-MB-231, 72 h; summary of the method: as §1
[6] = tested on: HeLa; assay: Cytotoxicity against human HeLa cells assessed as reduction in cell viability measured after 72 hrs by MTS assay; assay type: functional, cell-based; summary of the method: as §1
[7] = Cytotoxicity against African green monkey Vero cells assessed as reduction in cell viability measured after 72 hrs by MTS assay; assay type: toxicity, cell-based; conditions: African green monkey (Chlorocebus sabaeus); summary of the method: as §1
[8] = tested on: LNCaP; assay: Cytotoxicity against human LNCaP cells over expressing androgen receptor F876L mutant assessed as reduction in cell viability measured after 72 hrs by MTS assay; assay type: functional, cell-based; summary of the method: as §1
[9] = tested on: A549; assay: Cytotoxicity against human A549 cells assessed as reduction in cell viability measured after 72 hrs by MTS assay; assay type: functional, cell-based; conditions: A549, 72 h; summary of the method: as §1
[10] = tested on: HepG2; assay: Cytotoxicity against human HepG2 cells assessed as reduction in cell viability measured after 72 hrs by MTS assay; assay type: functional, cell-based; conditions: HepG2, 72 h; summary of the method: as §1
[11] = tested on: DU-145; assay: Cytotoxicity against human DU-145 cells assessed as reduction in cell viability measured after 72 hrs by MTS assay; assay type: functional, cell-based; conditions: DU-145, 72 h; summary of the method: as §1
[12] = tested on: MCF7; assay: Cytotoxicity against human MCF7 cells assessed as reduction in cell viability measured after 72 hrs by MTS assay; assay type: functional, cell-based; conditions: MCF7, 72 h; summary of the method: as §1
[13] = tested on: HepG2; assay: Down regulation of AR expression in human HepG2 cells at 75 uM measured after 20 hrs by Western blot analysis; assay type: functional, cell-based
[14] = tested on: HepG2; assay: Induction of apoptosis in human HepG2 cells assessed as increase in cleaved caspase-3 level at 75 uM measured after 20 hrs by Western blot analysis; assay type: functional, cell-based
Summary of the method: (§2)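 Hep-G2 (1 × 10^6/well) plated 48 h before treatment, then exposed 20 h to 0.1% DMSO solutions of compound (DMSO control). Cells washed in PBS and lysed in RIPA; 20–40 μg protein run on 4–20% gel at 150 V for 65 min, transferred to PVDF, blocked in 5% BSA. Probed overnight for cleaved and pro-caspase, Bcl-xL, Bcl-2, Bax and actin, then IRDye secondaries 1 h, with fluorescence quantification.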

[15] = tested on: HepG2; assay: Induction of apoptosis in human HepG2 cells assessed as increase in ratio of Bax/Bcl-2 expression at 75 uM measured after 20 hrs by Western blot analysis; assay type: functional, cell-based; summary of the method: as §2
[16] = tested on: HepG2; assay: Induction of apoptosis in human HepG2 cells assessed as decrease in Bcl-2 expression at 75 uM measured after 20 hrs by Western blot analysis; assay type: functional, cell-based; summary of the method: as §2
[17] = tested on: HepG2; assay: Cell cycle arrest in human HepG2 cells assessed as increase in cell accumulation at G1/G0 phase at 100 uM measured after 24 to 48 hrs by propidium iodide staining based FACS analysis; assay type: functional; conditions: time 24-48 hrs
Summary of the method: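 Hep-G2 grown to 70% confluence in 10-cm dishes, treated in 0.1% DMSO medium for 24 or 48 h (0.1% DMSO control). Floating and trypsinized cells pooled, washed in PBS, fixed overnight at –20 °C in 70% ethanol, then 200 μg/mL RNase A for 30 min and 100 μg/mL propidium iodide for 30 min at room temperature. DNA content read by flow cytometry; two independent experiments in duplicate.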

[18] = tested on: HepG2; assay: Induction of apoptosis in human HepG2 cells assessed as up regulation of Bax expression at 75 uM measured after 20 hrs by Western blot analysis; assay type: functional, cell-based; summary of the method: as §2
[19] = tested on: HepG2; assay: Induction of apoptosis in human HepG2 cells assessed as down regulation of Bcl-xl expression at 75 uM measured after 20 hrs by Western blot analysis; assay type: functional, cell-based; summary of the method: as §2

| Compound | inhibition [2] [%] | inhibition [3] [%] | Activity [1] | pIC50 [5] | pIC50 [6] | IC50 at 72 h [7] [µM] | pIC50 [8] | pIC50 [9] | pIC50 [10] | pIC50 [11] | pIC50 [12] | other results |
| --- | --- | --- | --- | --- | --- | --- | --- | --- | --- | --- | --- | --- |
| COc1ccc2c(C(=O)O)cn(C)c2c1C(=O)OCC(F)(F)F | – | – | Non-Toxic | – | – | – | – | – | – | – | – | – |
| COc1ccc2c(CO)cn(C)c2c1C(=O)NCC(F)(F)F | < 20 | < 20 | – | 3.60 | 3.96 | 229 | 4.00 | 3.79 | 4.24 | 3.84 | 3.56 | pIC50 [4]: 4.07 |
| Cc1ccc(-c2cc(C(F)(F)F)nn2-c2ccc(S(N)(=O)=O)cc2)cc1 [CELECOXIB] | – | – | – | 4.16 | 4.24 | 60.6 | 4.79 | 4.24 | 4.24 | 4.23 | 4.19 | Activity [13]: Active; Activity [14]: Active; Activity [15]: Active; Activity [16]: Active; Activity [17]: Active; Activity [18]: Active; Activity [19]: Active |

The next lines start with results.

| inhibition [2] [%] | inhibition [3] [%] | Compound | Activity [1] | pIC50 [5] | pIC50 [6] | IC50 at 72 h [7] [µM] | pIC50 [8] | pIC50 [9] | pIC50 [10] | pIC50 [11] | pIC50 [12] | other results |
| --- | --- | --- | --- | --- | --- | --- | --- | --- | --- | --- | --- | --- |
| < 20 | 22.9 | COc1ccc2c(Cc3cn(C)c4c(C(=O)OCC(F)(F)F)c(OC)ccc34)cn(C)c2c1C(=O)OCC(F)(F)F | Non-Toxic | – | – | – | – | – | – | – | – | – |
| < 20 | < 20 | COc1ccc2c(Cc3cn(C)c4c(C(=O)NCC(F)(F)F)c(OC)ccc34)cn(C)c2c1C(=O)NCC(F)(F)F | Non-Toxic | – | – | – | – | – | – | – | – | – |
